This is an account of results in article PMC3553987 (Nucleic Acids Research, 2012).

The target in assay [1] is T1, P-STAT1 (Homo sapiens, UniProt P42224).
T1 sequence (P42224 1-750): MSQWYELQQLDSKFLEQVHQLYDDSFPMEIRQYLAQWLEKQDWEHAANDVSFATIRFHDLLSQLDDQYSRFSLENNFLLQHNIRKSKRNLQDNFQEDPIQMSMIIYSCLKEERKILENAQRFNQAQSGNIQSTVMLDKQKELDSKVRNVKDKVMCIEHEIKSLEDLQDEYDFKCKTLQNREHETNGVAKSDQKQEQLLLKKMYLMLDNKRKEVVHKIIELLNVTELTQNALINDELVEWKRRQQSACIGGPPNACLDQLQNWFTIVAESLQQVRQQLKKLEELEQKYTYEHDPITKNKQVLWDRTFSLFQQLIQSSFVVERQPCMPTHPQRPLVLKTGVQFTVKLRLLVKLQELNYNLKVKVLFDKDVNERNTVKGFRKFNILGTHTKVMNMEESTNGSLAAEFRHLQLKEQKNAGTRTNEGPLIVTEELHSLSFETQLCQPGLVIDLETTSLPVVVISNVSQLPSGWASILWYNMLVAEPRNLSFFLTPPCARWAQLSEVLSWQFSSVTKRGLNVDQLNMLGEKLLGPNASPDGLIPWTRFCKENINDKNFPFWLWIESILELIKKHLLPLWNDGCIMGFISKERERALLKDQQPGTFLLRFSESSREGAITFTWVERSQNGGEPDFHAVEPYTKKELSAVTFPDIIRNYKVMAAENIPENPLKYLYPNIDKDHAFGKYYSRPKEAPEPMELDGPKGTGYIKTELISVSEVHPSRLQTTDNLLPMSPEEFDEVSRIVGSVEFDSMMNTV
Description: TIRF-PBM: inhibition of P-STAT1 equilibrium binding to DNA array. Conditions: 20 µM compound, 50 nM P-STAT1. Summed up:
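Phosphorylated STAT1 (50 nM), amine-labelled with DyLight dyes, with test compound (20 μM final, from 5 mM DMSO stock). Flowed >30 min at 25°C over dsDNA hydrogel microarray; TIRF read, 20 s exposures. Intensities from 5–10 replicate spots, binned as GAS palindrome with 3-nt spacer, half-GAS, or absent/misspaced GAS.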

The subject of assay [2] is STAT3. Conditions: STAT3, at this concentration (20 µM), in cells and in vivo; cited from earlier work.
Assay [3] addresses Myc/Max (Homo sapiens, UniProt P01106). The assay is described as follows: TIRF-PBM: inhibition of Myc/Max equilibrium binding to DNA array. Conditions: 50 μM Mycro3, 10 nM Myc/Max. Summed up:
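DyLight-labelled Myc/Max (His-tagged c-Myc and Max expressed separately in E. coli, then denatured and renatured together) with test compound (5 mM DMSO stock, 50 μM final). Equilibrium intensity from 5–10 replicate spots; E-box consensus vs mutated/absent bins compared by two-tailed t-test with Welch's correction.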

Assay [4] deals with Myc/Max. Conditions: read-out: reported IC50; obtained with a cognate-binding site; cited from earlier work.

Sequence of Myc/Max (Homo sapiens, UniProt P01106) (P01106 whole entry): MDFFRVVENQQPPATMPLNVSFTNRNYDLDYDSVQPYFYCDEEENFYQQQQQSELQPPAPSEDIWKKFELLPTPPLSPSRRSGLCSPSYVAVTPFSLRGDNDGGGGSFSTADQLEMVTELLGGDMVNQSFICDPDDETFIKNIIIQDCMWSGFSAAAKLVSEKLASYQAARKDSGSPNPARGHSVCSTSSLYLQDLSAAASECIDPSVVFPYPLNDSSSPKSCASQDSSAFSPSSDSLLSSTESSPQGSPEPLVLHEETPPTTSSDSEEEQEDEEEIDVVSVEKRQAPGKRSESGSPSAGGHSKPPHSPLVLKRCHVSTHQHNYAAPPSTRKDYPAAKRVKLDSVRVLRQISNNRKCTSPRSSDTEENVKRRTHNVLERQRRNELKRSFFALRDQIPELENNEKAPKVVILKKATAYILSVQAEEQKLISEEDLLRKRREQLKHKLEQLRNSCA

In the case of `CC(=O)c1cccc2c1C(=O)c1cccc(O)c1C2=O` [LLL3], in assay [1], the “adjusted binding intensity at 'Half Sites'” value was 59.4 ± 15.5%; the “adjusted binding intensity at 'Poor Affinity' sites” value worked out at 42.4 ± 13.1%; the “average adjusted binding intensity at 'High Affinity' sites, % of the no-inhibitor control” value is recorded as 12.6 ± 4.9%; the “fold reduction in binding at 'High Affinity' sites” value was about 8 fold. In assay [2], the “DNA binding, % of normal activity” value is listed as about 40%.
Turning to `CCOC(=O)c1cnn(-c2ccccc2)c1NC(=O)c1cc2nc(-c3ccco3)cc(C(F)(F)Cl)n2n1` [Mycro3], in assay [3], the “Myc/Max binding intensity at 'high affinity' sites, % signal” value is listed as 68.5 ± 10.6% and the “Myc/Max binding signal at weaker affinity sites” value is given as 66.2 ± 23.7%. Also, in assay [4], the concentration for half-maximal inhibition (IC50) is 40 ± 13 µM.

For orientation: IC50 means the concentration needed to halve the response being measured.
